# In ChEMBL document CHEMBL3526021, “NADPH-cytochrome P450 oxidoreductase: roles in physiology, pharmacology, and toxicology” (Drug Metab Dispos, 2013):
# Legend:
# Mus musculus = assay: AUC (0 to infinity) in Por lox/lox wild type mouse at 2.5 mg/kg, po treated 10 days after 40 mg/kg, ip 3-methylcholanthrene administration by liquid chromatography-tandem mass spectrometry; assay type: ADME, organism-based, Plasma; details: in vivo, 240 h
# How it was run: (§1)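 Adult male mice (n = 3): Por lox/lox wild type, or RCN (Por lox/lox plus Cre under CYP1A1 promoter). Pretreated i.p. in corn oil with either 3-MC 40 mg/kg as a single dose, or BNF 80 mg/kg daily for 4 days. After 10 days, oral dosing at 2.5 mg/kg. Serial tail-vein blood was analysed by LC-MS/MS for parent drug; mean ± SD.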
# [1] = AUC (0 to infinity) in liver Por deleted-reductase conditional null mouse at 2.5 mg/kg, po treated 10 days after 40 mg/kg, ip 3-methylcholanthrene administration by liquid chromatography-tandem mass spectrometry; assay type: ADME, organism-based; details: in vivo; how it was run: as §1
# [2] = AUC (0 to last) in Por lox/lox wild type mouse at 2.5 mg/kg, po treated 10 days after 40 mg/kg, ip 3-methylcholanthrene administration by liquid chromatography-tandem mass spectrometry; assay type: ADME, organism-based; details: plasma; how it was run: as §1
# [3] = AUC (0 to last) in liver Por deleted-reductase conditional null mouse at 2.5 mg/kg, po treated 10 days after 40 mg/kg, ip 3-methylcholanthrene administration by liquid chromatography-tandem mass spectrometry; assay type: ADME, organism-based; details: in vivo; how it was run: as §1
# [4] = Cmax in Por lox/lox wild type mouse at 2.5 mg/kg, po treated 10 days after 40 mg/kg, ip 3-methylcholanthrene administration by liquid chromatography-tandem mass spectrometry; assay type: ADME, organism-based; details: in vivo; how it was run: as §1
# [5] = Cmax in liver Por deleted-reductase conditional null mouse at 2.5 mg/kg, po treated 10 days after 40 mg/kg, ip 3-methylcholanthrene administration by liquid chromatography-tandem mass spectrometry; assay type: ADME, organism-based; details: in vivo; how it was run: as §1
# [6] = Clearance in liver Por deleted-reductase conditional null mouse at 2.5 mg/kg, po treated 10 days after 40 mg/kg, ip 3-methylcholanthrene administration by liquid chromatography-tandem mass spectrometry; assay type: ADME, organism-based; details: in vivo; how it was run: as §1
# [7] = AUC (0 to infinity) in Por lox/lox wild type mouse at 2.5 mg/kg, po treated 10 days after 80 mg/kg, ip beta-naphthoflavone administration by liquid chromatography-tandem mass spectrometry; assay type: ADME, organism-based; details: plasma; how it was run: as §1
# [8] = AUC (0 to infinity) in liver and gut Por deleted-reductase conditional null mouse at 2.5 mg/kg, po treated 10 days after 80 mg/kg, ip beta-naphthoflavone administration by liquid chromatography-tandem mass spectrometry; assay type: ADME, organism-based; details: in vivo; how it was run: as §1
# [9] = AUC (0 to last) in Por lox/lox wild type mouse at 2.5 mg/kg, po treated 10 days after 80 mg/kg, ip beta-naphthoflavone administration by liquid chromatography-tandem mass spectrometry; assay type: ADME, organism-based; details: plasma; how it was run: as §1
# [10] = AUC (0 to last) in liver and gut Por deleted-reductase conditional null mouse at 2.5 mg/kg, po treated 10 days after 80 mg/kg, ip beta-naphthoflavone administration by liquid chromatography-tandem mass spectrometry; assay type: ADME, organism-based; details: in vivo; how it was run: as §1
# [11] = Cmax in Por lox/lox wild type mouse at 2.5 mg/kg, po treated 10 days after 80 mg/kg, ip beta-naphthoflavone administration by liquid chromatography-tandem mass spectrometry; assay type: ADME, organism-based; details: in vivo; how it was run: as §1
# [12] = Cmax in liver and gut Por deleted-reductase conditional null mouse at 2.5 mg/kg, po treated 10 days after 80 mg/kg, ip beta-naphthoflavone administration by liquid chromatography-tandem mass spectrometry; assay type: ADME, organism-based; details: in vivo; how it was run: as §1
# [13] = Clearance in Por lox/lox wild type mouse at 2.5 mg/kg, po treated 10 days after 80 mg/kg, ip beta-naphthoflavone administration by liquid chromatography-tandem mass spectrometry; assay type: ADME, organism-based; details: in vivo; how it was run: as §1
# [14] = Clearance in liver and gut Por deleted-reductase conditional null mouse at 2.5 mg/kg, po treated 10 days after 80 mg/kg, ip beta-naphthoflavone administration by liquid chromatography-tandem mass spectrometry; assay type: ADME, organism-based; details: in vivo; how it was run: as §1
# in vivo [15] = details: mouse, po, 2.5 mg/kg
# in vivo [16] = details: mouse, po, 2.5 mg/kg; remark: listed apart in the source
# in vivo [17] = details: mouse, po, 2.5 mg/kg; remark: listed apart in the source
# in vivo [18] = details: mouse, po, 2.5 mg/kg; remark: listed apart in the source
structure (smiles),measurement,setting,value
Cc1ncc2n1-c1ccc(Cl)cc1C(c1ccccc1F)=NC2 [MIDAZOLAM],AUC,Mus musculus,8.7 µg·min/mL
same,AUC(0-inf),[1],2250 ng·h/mL
same,AUC(0-t) at 240 h,[2],125 ng·h/mL
same,AUC(0-t) at 240 h,[3],2100 ng·h/mL
same,Cmax,[4],110 ng/mL
same,Cmax,[5],900 ng/mL
same,CL/F,[6],26.8 mL/min/kg
same,AUC(0-inf),[7],278 ng·h/mL
same,AUC(0-inf),[8],5830 ng·h/mL
same,AUC(0-t) at 240 h,[9],228 ng·h/mL
same,AUC(0-t) at 240 h,[10],5520 ng·h/mL
same,Cmax,[11],140 ng/mL
same,Cmax,[12],2300 ng/mL
same,CL/F,[13],180 mL/min/kg
same,CL/F,[14],9.3 mL/min/kg
same,half-life at 240 h,in vivo [15],1.13 h
same,half-life at 240 h,in vivo [16],2.13 h
same,half-life at 240 h,in vivo [17],1.92 h
same,half-life at 240 h,in vivo [18],1.9 h
